High-throughput results as filed in PubChem BioAssay.
hIAP inh: blocks human intestinal alkaline phosphatase | P09923 | purified IAP, CDP-Star luminescence, 30 min | AID 2544 | 330,000 compounds, 0.12% hits | inhibition, % at 10 µM;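 active means inhibition reaching a set limit with compound at 10 µM in the primary screen, cut at about 35% in these data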;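 further: plate controls were DMSO wells with enzyme for no effect and no-enzyme buffer wells for full effect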
Target sequence (P09923 whole entry, looked up): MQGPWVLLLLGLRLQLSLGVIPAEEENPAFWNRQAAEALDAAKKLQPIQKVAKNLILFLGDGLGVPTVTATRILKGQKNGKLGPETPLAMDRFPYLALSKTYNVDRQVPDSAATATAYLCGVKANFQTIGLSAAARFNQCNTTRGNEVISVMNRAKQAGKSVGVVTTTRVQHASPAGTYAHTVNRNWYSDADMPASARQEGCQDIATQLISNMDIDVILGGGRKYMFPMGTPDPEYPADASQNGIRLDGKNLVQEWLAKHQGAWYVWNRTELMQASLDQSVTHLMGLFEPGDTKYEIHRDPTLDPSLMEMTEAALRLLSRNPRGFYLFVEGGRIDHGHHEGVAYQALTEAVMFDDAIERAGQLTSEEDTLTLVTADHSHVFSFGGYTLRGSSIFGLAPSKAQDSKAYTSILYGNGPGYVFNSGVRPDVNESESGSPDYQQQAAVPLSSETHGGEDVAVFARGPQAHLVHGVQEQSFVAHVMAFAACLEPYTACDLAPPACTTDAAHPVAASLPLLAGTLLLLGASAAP
mIAP block: blocks mouse intestinal alkaline phosphatase; 330,000 compounds, 0.2% hits; purified mouse IAP, CDP-Star luminescence, 30 min; inhibition, % at 10 µM; AID 2806;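 active means inhibition of at least 40% at 10 µM in the primary screen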;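 further: plate controls were DMSO with enzyme for no effect and no enzyme wells for full effect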
hIAP act: human IAP activation; purified human IAP, CDP-Star luminescence, 30 min; hits give high values; 1 = vehicle-only enzyme, 0 = enzyme-free background; 330,000 compounds, 0.16% hits; activation factor at 10 µM;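 active means activation factor of the enzyme at least 2-fold when tested at 20 µM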
bIAP inhibitor: intestinal alkaline phosphatase (bovine) inhibition; AID 1019; purified bovine IAP, CDP-star luminescence, 30 min; 190,000 tested, under 10 active; inhibition, % at 20 µM;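 active means over 50% inhibition of intestinal alkaline phosphatase at 20 µM in the single-dose screen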
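Incubation: 30 min reaction at room temperature / Material: purified bovine intestinal alkaline phosphatase (IAP) enzyme / Input: enzyme at 1/65,000,000 dilution / Dosing: 20 µM single dose / Signal: CDP-star luminescence signal / Reagent: CDP-star chemiluminescent phosphatase substrate, 30 µM final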
mIAP act: mouse IAP activation; muIAP, CDP-Star luminescence, 30 min; hits give high values; 1 = vehicle-only enzyme signal, 0 = enzyme-free wells; activation factor at 10 µM; AID 2805; 330,000 compounds, 0.24% hits;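 active means activation factor of at least 2 at 20 µM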
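also added = chemiluminescent substrate CDP-Star | test system = mouse IAP enzyme | signal = chemiluminescence readout | compound = DMSO-dissolved test compounds | incubation = 30 min at room temperature | benchmarks = DMSO wells, no-enzyme wells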
bIAP activator: increases bovine intestinal alkaline phosphatase activity | 200,000 compounds, 0.17% hits | purified bovine IAP, CDP-star luminescence, 30 min; hits give high values; fold of DMSO-control signal, blank-subtracted | AID 1016 | activation factor at 20 µM;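 active means activation factor of 2 or more at 20 µM, a signal rise over negative controls twice the positive control's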
mIAP inh confirm: mouse IAP inhibition confirmation; shares compounds with mIAP block; purified mouse IAP, CDP-Star luminescence, 30 min; inhibition, % at 10 µM; 11,000 compounds, 4.7% hits; AID 434971;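 active means inhibition of at least 40% at 10 µM in either of the two replicates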;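 further: plate controls were DMSO wells with enzyme for no effect and buffer wells lacking enzyme for full effect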
An asterisk follows results filed as active; i = inactive; . = no result shown. An excerpt weighted towards active compounds, which were near 0.72% of everything screened.

SMILES	hIAP inh	mIAP block	hIAP act	bIAP inhibitor	mIAP act	bIAP activator	mIAP inh confirm
CCCCCCCCn1ccc(=N)cc1	2	-5	0.97	.	1	.	.
CNC[C@@H]1Oc2c(NC(=O)Nc3ccccc3)cccc2C(=O)N([C@@H](C)CO)C[C@H]1C	-9	0	1.1	.	1	.	.
O=C(O)c1cc(-c2ccco2)[nH]n1	-5	69*	1.1	-3	0.31	1	68*
COc1cc(/C=C/C(=O)CC(=O)/C=C/c2ccc(O)c(OC)c2)ccc1O	.	58*	.	2	0.42	1	49*
Cc1cc(C)n2nc(C(=O)OCC(=O)N(Cc3ccccc3)C(C)C)nc2n1	6	2	0.94	.	0.98	.	.
CCCOC(=O)c1ccc(Oc2cn[nH]c2-c2ccc(OCC(=O)NN)cc2O)cc1	-97	-5	2	.	1.1	.	.
CC(NC(=O)Nc1nnc(C(F)(F)F)s1)(C(F)(F)F)C(F)(F)F	3	2	0.97	0	0.98	1	.
C[C@H](CO)N1C[C@H](C)[C@@H](CN(C)S(=O)(=O)c2ccccc2)Oc2ccc(NC(=O)Nc3ccccc3)cc2C1=O	4	-216	0.96	.	3.2*	.	-162
O=C(C[C@@H]1C/C=C\C[C@H](Cc2ccc(F)cc2)C(=O)OC[C@H]2CCCN2C1=O)NCCO	7	-2	0.93	.	1	.	.
O=C(CCO)c1ccc(O)cc1	14	46*	0.86	9	0.54	0.9	47*
O=C(Nc1ccc2c(c1)N(Cc1ccccc1)C(=O)c1ccccc1S2)NC1CC1	7	-174	0.93	-49	2.7*	1.5	-145
C[C@H](CO)N1C[C@H](C)[C@@H](CN(C)S(=O)(=O)c2cccs2)Oc2ccc(NC(=O)Nc3ccccc3)cc2C1=O	-1	-221	1	.	3.2*	.	-152
COc1cccc(/C=N/n2c(-c3n[nH]c4c3CCC4)n[nH]c2=S)c1O	2	22	0.98	7	0.78	0.9	.
O=C(Nc1cccc(C(=O)Nc2cccc(Br)c2)c1)c1ccccc1	-4	-3	1	.	1	.	.
CN1C(=O)CSc2ccc(NC(=O)NCCC3=CCCCC3)cc21	-96	-279	2	12	3.8*	0.9	-122
Cc1cc(C)nc(Oc2ccc([N+](=O)[O-])cc2)n1	-12	3	1.1	2	0.97	1	.
COc1ccc2nc(NC(=O)C3CCN(C(=O)c4ccco4)CC3)sc2c1	5	-13	0.95	.	1.1	.	.
Cc1ccc(C)c(-c2cc(C(=O)Nc3sc(C)c(C)c3C(N)=O)c3ccccc3n2)c1	9	23	0.91	-7	0.77	1.1	.
O=C(Nc1ccc(F)c(Cl)c1)Nc1csc2ccccc12	8	-387	0.92	.	4.9*	.	-115
COc1ccccc1NC(=S)NCCSc1ccc(Cl)cc1	7	-59	0.93	1	1.6	1	.
O=C(CN1CCN(c2ccccc2F)CC1)c1ccc(O)c(O)c1	15	45*	0.85	.	0.55	.	51*
COCCN=c1scc(-c2ccco2)n1/N=C/c1ccc(O)c(O)c1O	-21	54*	1.2	4	0.46	1	53*
O=C(N/N=C/c1ccc([N+](=O)[O-])o1)c1ccncc1	-14	43*	1.1	.	0.57	.	48*
CC1(C)CC(NC(=O)c2ccc(Cl)c(S(=O)(=O)N(Cc3ccccc3)c3ccccc3)c2)CC(C)(C)N1	12	14	0.88	.	0.86	.	.
Cc1cc(Cn2nc(-c3ccccc3)cc2C(=O)NCc2cccc(C(F)(F)F)c2)on1	5	-228	0.95	.	3.3*	.	-125
SMILES	hIAP inh	mIAP block	hIAP act	bIAP inhibitor	mIAP act	bIAP activator	mIAP inh confirm
COc1ccc(N=C2NC(=O)/C(=C\c3ccco3)S2)cc1	1	40*	0.99	-7	0.6	1.1	59*
COc1ccccc1/C=C/C=N/n1c(-c2ccccn2)n[nH]c1=S	4	4	0.95	.	0.96	.	.
O=C(O)c1ccc2nc(-c3ccco3)c(-c3ccco3)nc2c1	-11	48*	1.1	-25	0.52	1.3	66*
Cc1ccc(NC(=O)Nc2cccc3ccccc23)cc1	0	-20	1	.	1.2	.	.
CCc1ccc(NC(=O)Nc2ccc3c(c2)N(C)C(=O)CS3)cc1	-60	-187	1.6	13	2.9*	0.9	-114
O=C(CN1C(=O)/C(=C\c2cccc(Cl)c2)Oc2ccccc21)N1CCN(c2ccccn2)CC1	11	9	0.89	-2	0.91	1	.
COc1ccc(OC)c(CCNC(=O)CCc2nnc3ccc(N4CCOCC4)nn23)c1	-12	-8	1.1	.	1.1	.	.
CN1C(=O)C(=O)/C(=C(/O)c2ccc(Br)cc2)C1c1ccccc1F (configuration not stated)	-5	2	1.1	.	0.98	.	.
COc1ccc(C[C@H]2CN3C(=NC[C@@H]3Cc3ccccc3)N2C[C@H](C)NC(=O)CCC2CCCCC2)cc1	7	7	0.93	.	0.93	.	.
O=C1c2ccc([N+](=O)[O-])cc2C(=O)N1c1ccc([N+](=O)[O-])cn1	-27	-3	1.3	.	1	.	.
O=C1CC(c2ccco2)CC(O)=C1C=Nc1cc(Cl)ccc1O (configuration not stated)	-68	64*	1.7	-42	0.36	1.4	70*
C#CCOCCOCCOCCNc1nc(N2CCN(C(=O)CCCCCCCCCCNC(=O)[C@H]([C@@H](C)CC)n3cc(CCCCN=C(N)N)nn3)CC2)nc(N2CCN(C(=O)CCCCCCCCCCNC(=O)[C@H](CCCCN)n3cc(C)nn3)CC2)n1	-8	-178	1.1	.	2.8*	.	i
CCCCOc1[nH]c2nc(-c3ccco3)n(Cc3ccco3)c(=N)c2c1C#N	-2	63*	1	-2	0.37	1	68*
N#Cc1ccc(/C=N/NC(=S)Nc2ccc(S(=O)(=O)N3CCOCC3)cc2)cc1	0	17	1	.	0.83	.	.
O=C(N/N=C/c1ccc([N+](=O)[O-])o1)c1ccc(NS(=O)(=O)c2cccs2)cc1	-8	50*	1.1	.	0.5	.	59*
Cn1ncc2c(N3CCN(c4ccc(Cl)c(Cl)c4)CC3)ncnc21	4	-6	0.95	-3	1.1	1	.
